Data published in ChEMBL document CHEMBL3779892, “Increasing the binding affinity of VEGFR-2 inhibitors by extending their hydrophobic interaction with the active site: Design, synthesis and biological evaluation of 1-substituted-4-(4-methoxybenzyl)phthalazine derivatives” (Eur J Med Chem, 2016).

What was measured:
Format in all cases: functional
[1] = system: Malme-3M; test: Growth inhibition of human MALME-3M cells at 10 uM after 48 hrs by sulforhodamine B assay; conditions: read-out: GI
Summary of the method: (§1)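 Run at NCI on the 60-line panel. Cells grown in RPMI 1640 with 5% FBS and 2 mM L-glutamine, plated at 5000–40,000 cells/well by doubling time, and held 24 h at 37 °C before dosing. Drug (DMSO stock) given at a single final 10 µM in triplicate wells for 48 h. Adherent cells fixed with cold TCA (10% final), suspension cells with 16% TCA. SRB stain read at 515 nm. Percent growth from Tz, C and Ti.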

[2] = Growth inhibition of human SF268 cells at 10 uM after 48 hrs by sulforhodamine B assay; conditions: SF-268, 48 h, read-out: GI; summary of the method: as §1
[3] = system: U-251; test: Growth inhibition of human U251 cells at 10 uM after 48 hrs by sulforhodamine B assay; conditions: U-251, 48 h, read-out: GI
Summary of the method: (§2)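 NCI-60 panel, adherent cells grown in RPMI 1640 with 5% FBS and 2 mM L-glutamine, plated at 5000–40,000 cells/well and preincubated 24 h at 37 °C, 5% CO2. 10 µM final compound from DMSO stock, triplicate wells, 48 h. Fixed with cold TCA (10% final, 60 min, 4 °C) and stained with 0.4% SRB. Absorbance read at 515 nm; growth calculated against time-zero and control wells.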

[4] = system: M14; test: Growth inhibition of human M14 cells at 10 uM after 48 hrs by sulforhodamine B assay; conditions: M14, 48 h, read-out: GI; summary of the method: as §1
[5] = system: CCRF-CEM; test: Growth inhibition of human CCRF-CEM cells at 10 uM after 48 hrs by sulforhodamine B assay; conditions: read-out: GI; summary of the method: as §1
[6] = Growth inhibition of human RXF393 cells at 10 uM after 48 hrs by sulforhodamine B assay; conditions: RXF 393, 48 h, read-out: GI; summary of the method: as §1
[7] = Growth inhibition of human Hs 578T cells at 10 uM after 48 hrs by sulforhodamine B assay; conditions: read-out: GI; summary of the method: as §1
[8] = system: A549; test: Growth inhibition of human A549 cells at 10 uM after 48 hrs by sulforhodamine B assay; conditions: A549, 48 h, read-out: GI; summary of the method: as §1
[9] = Growth inhibition of human HCT15 cells at 10 uM after 48 hrs by sulforhodamine B assay; conditions: HCT-15, 48 h, read-out: GI; summary of the method: as §1
[10] = Growth inhibition of human OVCAR3 cells at 10 uM after 48 hrs by sulforhodamine B assay; conditions: OVCAR-3, 48 h, read-out: GI; summary of the method: as §1
[11] = system: MDA-MB-468; test: Growth inhibition of human MDA-MB-468 cells at 10 uM after 48 hrs by sulforhodamine B assay; conditions: MDA-MB-468, 48 h, read-out: GI; summary of the method: as §1
[12] = system: NCI-H226; test: Growth inhibition of human NCI-H226 cells at 10 uM after 48 hrs by sulforhodamine B assay; conditions: NCI-H226, 48 h, read-out: GI; summary of the method: as §1
[13] = system: NCI-H522; test: Growth inhibition of human NCI-H522 cells at 10 uM after 48 hrs by sulforhodamine B assay; conditions: NCI-H522, 48 h, read-out: GI; summary of the method: as §1
[14] = Growth inhibition of human HOP92 cells at 10 uM after 48 hrs by sulforhodamine B assay; conditions: HOP-92, 48 h, read-out: GI; summary of the method: as §1
[15] = system: MDA-MB-435; test: Growth inhibition of human MDA-MB-435 cells at 10 uM after 48 hrs by sulforhodamine B assay; conditions: MDA-MB-435, 48 h, read-out: GI; summary of the method: as §1
[16] = system: SK-MEL-5; test: Growth inhibition of human SK-MEL-5 cells at 10 uM after 48 hrs by sulforhodamine B assay; conditions: SK-MEL-5, 48 h, read-out: GI; summary of the method: as §1
[17] = Growth inhibition of human SW620 cells at 10 uM after 48 hrs by sulforhodamine B assay; conditions: SW-620, 48 h, read-out: GI; summary of the method: as §2
[18] = system: ACHN; test: Growth inhibition of human ACHN cells at 10 uM after 48 hrs by sulforhodamine B assay; conditions: read-out: GI; summary of the method: as §1
[19] = Growth inhibition of human UO31 cells at 10 uM after 48 hrs by sulforhodamine B assay; conditions: UO-31, 48 h, read-out: GI; summary of the method: as §2
[20] = system: SN12C; test: Growth inhibition of human SN12C cells at 10 uM after 48 hrs by sulforhodamine B assay; conditions: read-out: GI; summary of the method: as §1
[21] = Growth inhibition of human OVCAR5 cells at 10 uM after 48 hrs by sulforhodamine B assay; conditions: OVCAR-5, 48 h, read-out: GI; summary of the method: as §1
[22] = Growth inhibition of human PC3 cells at 10 uM after 48 hrs by sulforhodamine B assay; conditions: PC-3, 48 h, read-out: GI; summary of the method: as §1
[23] = Growth inhibition of human HCT116 cells at 10 uM after 48 hrs by sulforhodamine B assay; conditions: HCT-116, 48 h, read-out: GI; summary of the method: as §1
[24] = Growth inhibition of human Caki1 cells at 10 uM after 48 hrs by sulforhodamine B assay; conditions: CAKI-1, 48 h, read-out: GI; summary of the method: as §1
[25] = system: NCI-H460; test: Growth inhibition of human NCI-H460 cells at 10 uM after 48 hrs by sulforhodamine B assay; conditions: NCI-H460, 48 h, read-out: GI; summary of the method: as §1
[26] = system: HT-29; test: Growth inhibition of human HT-29 cells at 10 uM after 48 hrs by sulforhodamine B assay; conditions: HT-29, 48 h, read-out: GI; summary of the method: as §1
[27] = system: SR; test: Growth inhibition of human SR cells at 10 uM after 48 hrs by sulforhodamine B assay; conditions: read-out: GI
Summary of the method: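 NCI-60 screen. Cells were grown in RPMI 1640 with 5% FBS and 2 mM L-glutamine, plated at 5000–40,000 cells/well and held 24 h at 37 °C, 5% CO2. Single 10 µM final dose from DMSO stock, triplicate wells, 48 h. Settled cells were fixed with 80% TCA (16% final) and stained with 0.4% SRB. Dye was solubilized in 10 mM Tris and read at 515 nm. Growth was calculated against time-zero and untreated wells.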

[28] = Growth inhibition of human SNB19 cells at 10 uM after 48 hrs by sulforhodamine B assay; conditions: SNB-19, 48 h, read-out: GI; summary of the method: as §1
[29] = system: MDA-MB-231; test: Growth inhibition of human MDA-MB-231 cells at 10 uM after 48 hrs by sulforhodamine B assay; conditions: MDA-MB-231, 48 h, read-out: GI; summary of the method: as §1
[30] = system: NCI-H23; test: Growth inhibition of human NCI-H23 cells at 10 uM after 48 hrs by sulforhodamine B assay; conditions: NCI-H23, 48 h, read-out: GI; summary of the method: as §1
[31] = system: A498; test: Growth inhibition of human A498 cells at 10 uM after 48 hrs by sulforhodamine B assay; conditions: A498, 48 h, read-out: GI; summary of the method: as §1
[32] = Growth inhibition of human OVCAR8 cells at 10 uM after 48 hrs by sulforhodamine B assay; conditions: OVCAR-8, 48 h, read-out: GI; summary of the method: as §1
[33] = Growth inhibition of human LOXIMVI cells at 10 uM after 48 hrs by sulforhodamine B assay; conditions: LOX IMVI, read-out: GI; summary of the method: as §1
[34] = Growth inhibition of human SKOV3 cells at 10 uM after 48 hrs by sulforhodamine B assay; conditions: SK-OV-3, 48 h, read-out: GI; summary of the method: as §1

SMILES	inhibition of growth at 10 µM [1] [%]	inhibition of growth at 10 µM [2] [%]	inhibition of growth at 10 µM [3] [%]	inhibition of growth at 10 µM [4] [%]	inhibition of growth at 10 µM [5] [%]	inhibition of growth at 10 µM [6] [%]	inhibition of growth at 10 µM [7] [%]	inhibition of growth at 10 µM [8] [%]	inhibition of growth at 10 µM [9] [%]	inhibition of growth at 10 µM [10] [%]	inhibition of growth at 10 µM [11] [%]	inhibition of growth at 10 µM [12] [%]	inhibition of growth at 10 µM [13] [%]	inhibition of growth at 10 µM [14] [%]	inhibition of growth at 10 µM [15] [%]	inhibition of growth at 10 µM [16] [%]	inhibition of growth at 10 µM [17] [%]	inhibition of growth at 10 µM [18] [%]	inhibition of growth at 10 µM [19] [%]	inhibition of growth at 10 µM [20] [%]	also measured
COc1ccc(Cc2nnc(Nc3ccc(NC(=O)Nc4cccc(Cl)c4)cc3)c3ccccc23)cc1	< 30	< 30	< 30	< 30	41	40	< 30	35	< 30	< 30	< 30	< 30	57	< 30	< 30	< 30	< 30	39	< 30	< 30	inhibition of growth at 10 µM [21]: < 30%; inhibition of growth at 10 µM [22]: 32%; inhibition of growth at 10 µM [23]: 37%; inhibition of growth at 10 µM [24]: < 30%; inhibition of growth at 10 µM [25]: < 30%; inhibition of growth at 10 µM [26]: < 30%; inhibition of growth at 10 µM [27]: < 30%; inhibition of growth at 10 µM [28]: < 30%; inhibition of growth at 10 µM [29]: < 30%; inhibition of growth at 10 µM [30]: < 30%; inhibition of growth at 10 µM [31]: < 30%; inhibition of growth at 10 µM [32]: < 30%; inhibition of growth at 10 µM [33]: < 30%; inhibition of growth at 10 µM [34]: < 30%
COc1ccc(Cc2nnc(Nc3ccc(NC(=O)Nc4cccc(OC)c4)cc3)c3ccccc23)cc1	< 30	< 30	32	< 30	< 30	50	50	< 30	< 30	< 30	< 30	< 30	< 30	< 30	< 30	< 30	< 30	< 30	< 30	< 30	inhibition of growth at 10 µM [21]: < 30%; inhibition of growth at 10 µM [22]: < 30%; inhibition of growth at 10 µM [23]: < 30%; inhibition of growth at 10 µM [24]: < 30%; inhibition of growth at 10 µM [25]: < 30%; inhibition of growth at 10 µM [26]: < 30%; inhibition of growth at 10 µM [27]: < 30%; inhibition of growth at 10 µM [28]: < 30%; inhibition of growth at 10 µM [29]: < 30%; inhibition of growth at 10 µM [30]: < 30%; inhibition of growth at 10 µM [31]: < 30%; inhibition of growth at 10 µM [32]: < 30%; inhibition of growth at 10 µM [33]: < 30%; inhibition of growth at 10 µM [34]: < 30%
COc1ccc(Cc2nnc(Nc3ccc(NC(=O)Nc4ccc(Cl)c(C(F)(F)F)c4)cc3)c3ccccc23)cc1	< 30	< 30	51	40	55	72	48	48	40	78	37	< 30	68	< 30	35	36	< 30	50	< 30	< 30	inhibition of growth at 10 µM [21]: 30%; inhibition of growth at 10 µM [22]: 45%; inhibition of growth at 10 µM [23]: 53%; inhibition of growth at 10 µM [24]: < 30%; inhibition of growth at 10 µM [25]: 36%; inhibition of growth at 10 µM [26]: 61%; inhibition of growth at 10 µM [27]: 40%; inhibition of growth at 10 µM [28]: 45%; inhibition of growth at 10 µM [29]: 41%; inhibition of growth at 10 µM [30]: < 30%; inhibition of growth at 10 µM [31]: < 30%; inhibition of growth at 10 µM [32]: 66%; inhibition of growth at 10 µM [33]: 32%; inhibition of growth at 10 µM [34]: 38%
COc1ccc(Cc2nnc(Nc3ccc(NC(=O)Nc4ccc(Cl)cc4)cc3)c3ccccc23)cc1	< 30	< 30	48	30	42	79	75	33	41	< 30	< 30	< 30	43	< 30	< 30	< 30	< 30	46	< 30	< 30	inhibition of growth at 10 µM [21]: < 30%; inhibition of growth at 10 µM [22]: 31%; inhibition of growth at 10 µM [23]: 42%; inhibition of growth at 10 µM [24]: < 30%; inhibition of growth at 10 µM [25]: 110%; inhibition of growth at 10 µM [26]: 34%; inhibition of growth at 10 µM [27]: 40%; inhibition of growth at 10 µM [28]: 39%; inhibition of growth at 10 µM [29]: 30%; inhibition of growth at 10 µM [30]: < 30%; inhibition of growth at 10 µM [31]: 32%; inhibition of growth at 10 µM [32]: < 30%; inhibition of growth at 10 µM [33]: < 30%; inhibition of growth at 10 µM [34]: < 30%
